Results reported in ChEMBL document CHEMBL3286189, “Discovery and SAR studies of a novel class of cytotoxic 1,4-disubstituted piperidines via Ugi reaction” (Eur J Med Chem, 2014).

Key:
DU-145 = assay: Anticancer activity against human DU145 cells; format: functional
Procedure, shortened: (§1)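 Values come from the NCI 60-cell-line human tumour panel, run on a single analog. Cytostatic and cytotoxic responses were read for each cell line across graded molar concentrations of that compound.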

Huh-7 = assay: Cytostatic activity against human HuH7 cells assessed as inhibition of cell proliferation after 96 hrs by coulter counting analysis; format: functional, cell-based; settings: Huh-7, 96 h
Procedure, shortened: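 Anti-proliferative testing extended to human kidney Caki-1 and human liver Huh-7 tumour cells. The value reported is the IC50, the concentration that inhibits tumour cell growth by 50%.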

[1] = Anticancer activity against human Hs 578T cells; format: functional; procedure, shortened: as §1
NCI-H23 = assay: Anticancer activity against human NCI-H23 cells; format: functional; procedure, shortened: as §1
[2] = Anticancer activity against human HCC2998 cells; format: functional; procedure, shortened: as §1
MDA-MB-468 = assay: Anticancer activity against human MDA-MB-468 cells; format: functional; procedure, shortened: as §1
NCI/ADR-RES = assay: Anticancer activity against human NCI/ADR-RES cells; format: functional; procedure, shortened: as §1
[3] = Anticancer activity against human OVCAR4 cells; format: functional; procedure, shortened: as §1
RPMI-8226 = assay: Anticancer activity against human RPMI8226 cells; format: functional; procedure, shortened: as §1
MDA-MB-231 = assay: Anticancer activity against human MDA-MB-231/ATCC cells; format: functional; procedure, shortened: as §1
786-0 = assay: Anticancer activity against human 786-0 cells; format: functional; procedure, shortened: as §1
CCRF-CEM = assay: Cytostatic activity against human CEM cells assessed as inhibition of cell proliferation after 72 hrs by coulter counting analysis; format: functional, cell-based; settings: Homo sapiens, CCRF-CEM, 72 h
Procedure, shortened: (§2)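 Anti-proliferative screen in murine leukemia L1210, human T-lymphocyte CEM and human cervix carcinoma HeLa cultures. The value reported is the IC50, the concentration that inhibits cell proliferation by 50%.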

SK-OV-3 = assay: Anticancer activity against human SKOV3 cells; format: functional; procedure, shortened: as §1
[4] = Anticancer activity against human SF295 cells; format: functional; procedure, shortened: as §1
A498 = assay: Anticancer activity against human A498 cells; format: functional; procedure, shortened: as §1
HeLa = assay: Cytostatic activity against human HeLa cells assessed as inhibition of cell proliferation after 72 hrs by coulter counting analysis; format: functional, cell-based; settings: Homo sapiens, HeLa, 72 h; procedure, shortened: as §2
NCI-H460 = assay: Anticancer activity against human NCI-H460 cells; format: functional; procedure, shortened: as §1
[5] = Anticancer activity against human MOLT4 cells; format: functional; procedure, shortened: as §1
[6] = Anticancer activity against human UACC62 cells; format: functional
Procedure, shortened: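 Assayed in the NCI Cancer-60 human tumour cell line panel, with activity read across several log-step concentrations.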

[7] = read-out: pLC50 (the source's name) (converted)

Work on `CC(C)(C)OC(=O)N[C@@H](Cc1ccccc1)C(=O)N(Cc1ccccc1)C1(C(=O)NCc2ccccc2)CCN(Cc2ccccc2)CC1` yielded a GI50 (DU-145) of 5.37 µM, a CC50 (DU-145; [7]) of over 100 µM and a TGI (DU-145; read-out: pTGI) of over 100 µM. For the same compound, the IC50 (Huh-7) was 6.4 µM, the GI50 [1] was 4.27 µM and the CC50 [1, 7] was over 100 µM. It also gave a TGI ([1]; read-out: pTGI) of over 100 µM, a GI50 (NCI-H23) of 5.62 µM and a CC50 (NCI-H23; [7]) of over 100 µM. The TGI (NCI-H23; read-out: pTGI) was over 100 µM, the GI50 ([2]; HCC 2998) was 4.57 µM and the CC50 ([2]; HCC 2998, read-out: pLC50 (the source's name) (converted)) was over 100 µM. For the same compound, the TGI ([2]; HCC 2998, read-out: pTGI) was over 100 µM, the GI50 (MDA-MB-468) was 1.62 µM and the CC50 (MDA-MB-468; [7]) was over 100 µM. The TGI (MDA-MB-468; read-out: pTGI (converted)) was 5.89 µM, the GI50 (NCI/ADR-RES) was 2.88 µM and the CC50 (NCI/ADR-RES; [7]) was over 100 µM. The TGI (NCI/ADR-RES; read-out: pTGI (converted)) was 46.8 µM, the GI50 ([3]; OVCAR-4) was 3.24 µM and the CC50 ([3]; OVCAR-4, read-out: pLC50 (the source's name) (converted)) was over 100 µM. It also gave a TGI ([3]; OVCAR-4, read-out: pTGI) of over 100 µM, a GI50 (RPMI-8226) of 2.19 µM and a CC50 (RPMI-8226; [7]) of over 100 µM. The TGI (RPMI-8226; read-out: pTGI (converted)) was 6.92 µM, the GI50 (MDA-MB-231) was 3.02 µM and the CC50 (MDA-MB-231; [7]) was over 100 µM. It also gave a TGI (MDA-MB-231; read-out: pTGI (converted)) of 79.4 µM, a GI50 (786-0) of 3.02 µM and a CC50 (786-0; [7]) of over 100 µM. The TGI (786-0; read-out: pTGI) was 43.7 µM, the IC50 (CCRF-CEM) was 4.4 µM and the GI50 (SK-OV-3) was 3.02 µM. It also gave a CC50 (SK-OV-3; [7]) of over 100 µM, a TGI (SK-OV-3; read-out: pTGI) of over 100 µM and a GI50 ([4]; SF-295) of 2.88 µM. For the same compound, the CC50 ([4]; SF-295, read-out: pLC50 (the source's name) (converted)) was over 100 µM, the TGI ([4]; SF-295, read-out: pTGI) was over 100 µM and the GI50 (A498) was 1.45 µM. For the same compound, the CC50 (A498; [7]) was over 100 µM, the TGI (A498; read-out: pTGI (converted)) was 6.31 µM and the IC50 (HeLa) was 4.2 µM. The GI50 (NCI-H460) was 3.02 µM, the CC50 (NCI-H460; [7]) was over 100 µM and the TGI (NCI-H460; read-out: pTGI (converted)) was 87.1 µM. It also gave a GI50 ([5]; MOLT-4) of 1.82 µM, a CC50 ([5]; MOLT-4, read-out: pLC50 (the source's name) (converted)) of over 100 µM and a TGI ([5]; MOLT-4, read-out: pTGI (converted)) of 6.31 µM. It also gave a GI50 ([6]; UACC-62) of 2.51 µM, a CC50 ([6]; UACC-62, read-out: pLC50 (the source's name) (converted)) of over 100 µM and a TGI ([6]; UACC-62, read-out: pTGI (converted)) of 7.94 µM.
